Broadly, the LD50 is the dose at which mortality reaches 50%.

Each structure is given as a SMILES string.

For two compounds, Activity, inhibition in vivo and LD50 results are on record in ChEMBL document CHEMBL3227917, “Structure-activity relationships of dimeric Catharanthus alkaloids. 2. Experimental antitumor activities of N-substituted deacetylvinblastine amide (vindesine) sulfates” (J Med Chem, 1979).

Data set [1] relates to P388/VCR. Nature of the data set: Antitumor activity against mouse P388/VCR cells allografted in B6D2F1 mouse assessed as increase in host lifespan at 1.20 mg/kg, ip administered on days 1, 5 and 9. Format: functional. The note with it: dose 1.2 mg/kg; route intraperitoneal. In a few lines: (§1)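 P388/VCR leukemia in groups of 10 B6D2F1 mice, run at Lilly using the cell strain received from NCI. Sulfate salts given ip on days 1, 5 and 9. Read-out is percent increase in lifespan.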

Data set [2] in a line: Antitumor activity against mouse P1534 cells allografted in DBA2 mouse assessed as tumor growth inhibition at 0.10 mg/kg, ip administered daily for 8 to 10 days. The data set is classed as functional. The note with it: route intraperitoneal, read-out: TGI. In a few lines: (§2)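 P1534(J) leukemia implanted sc in DBA2 mice; sulfate salts dosed ip daily for 8–10 days. Growth inhibition scored –, 0–25%; +, 26–50%; ++, 51–75%; +++, 76–100%; T, lethal to ≥5 of 10 animals per group. Average of one or more tests.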

A further data set deals with Mus musculus. Nature of the data set: Toxicity in CD2F1 mouse allografted with mouse P388/VCR cells at 1.67 mg/kg, ip administered on days 1, 5 and 9. The settings on record: in vivo. Also on record: dose 1.67 mg/kg, route intraperitoneal. The data set is classed as organism-based.
The test system of data set [3] is P388/VCR. Nature of the data set: Antitumor activity against mouse P388/VCR cells allografted in B6D2F1 mouse assessed as increase in host lifespan at 0.90 mg/kg, ip administered on days 1, 5 and 9. Format: functional. The note with it: dose 0.9 mg/kg; route intraperitoneal. In outline: as §1
The nature of data set [4]: Antitumor activity against mouse P388/VCR/I/63 cells allografted in Dublin-CDF1 mouse assessed as day of host death at 1.5 mg/kg, ip administered on days 1, 5 and 9 (reference value: 10 days). The settings on record: route intraperitoneal. Format: functional.
Data set [5] deals with CHO. Nature of the data set: Mitotic arrest in CHO cells assessed as increase in cell accumulation at 0.02 ug/ml. Format: functional, Cricetulus griseus. In outline:
(§3)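 Chinese hamster ovary cells in tissue culture, scored for mitotic arrest as increase in cells in mitotic arrest over control: +++, 40–50%; ++, 15–40%; +, 10–15%; ±, 7–10%; –, 3–7%. Cytotoxicity noted separately.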

Data set [6] has as its system P388/S. Nature of the data set: Antitumor activity against mouse P388/S cells allografted in CD2F1 mouse assessed as increase in host lifespan at 0.60 mg/kg, ip administered on days 1, 5 and 9. Format: functional. The note with it: dose 0.6 mg/kg; route intraperitoneal. In a few lines:
(§4)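 Groups of eight male CD2F1 mice bearing P388 leukemia, run at NCI. Sulfate salts given ip on days 1, 5 and 9. Read-out is percent increase in lifespan.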

Data set [7] relates to P388/VCR. Nature of the data set: Antitumor activity against mouse P388/VCR cells allografted in CD2F1 mouse assessed as increase in host lifespan at 1.00 mg/kg, ip administered on days 1, 5 and 9. Format: functional. The settings on record: route intraperitoneal. In outline: as §4
Data set [8] deals with P388/S. Nature of the data set: Antitumor activity against mouse P388/S cells allografted in CD2F1 mouse assessed as increase in host lifespan at 1.67 mg/kg, ip administered on days 1, 5 and 9. Format: functional. The settings on record: route intraperitoneal. In outline: as §4
In data set [9] the test system is P388/S. Nature of the data set: Antitumor activity against mouse P388/S cells allografted in CD2F1 mouse assessed as increase in host lifespan at 1.00 mg/kg, ip administered on days 1, 5 and 9. The data set is classed as functional. The note with it: route intraperitoneal. In a few lines:
as §4

Data set [10] can be described thus: Antitumor activity against mouse P1534 cells allografted in DBA2 mouse assessed as tumor growth inhibition at 0.25 mg/kg, ip administered daily for 8 to 10 days. The data set is classed as functional. The note with it: route intraperitoneal, read-out: TGI. In outline: as §2
For data set [11], the system named is CHO. Nature of the data set: Cytotoxicity against CHO cells at 0.02 ug/ml. Format: cell-based, Cricetulus griseus. The note with it: chinese hamster. In a few lines:
as §3

Data set [12] has as its system CHO. Nature of the data set: Mitotic arrest in CHO cells assessed as increase in cell accumulation at 0.002 ug/ml. Format: functional, Cricetulus griseus. In outline:
as §3

The nature of data set [13]: Toxicity in iv dosed mouse assessed as lethality. The settings on record: in vivo. The data set is classed as organism-based.
Data set [14] is described as follows: Antitumor activity against mouse P388/VCR/I/63 cells allografted in Dublin-CDF1 mouse assessed as increase in host lifespan at 1.5 mg/kg, ip administered on days 1, 5 and 9. The settings on record: route intraperitoneal. Format: functional.
Data set [15] is described as follows: Antitumor activity against mouse P1534 cells allografted in DBA2 mouse assessed as tumor growth inhibition at 0.20 mg/kg, ip administered daily for 8 to 10 days. The data set is classed as functional. The settings on record: route intraperitoneal, read-out: TGI. In outline:
as §2

In data set [16] the test system is P388/VCR. Nature of the data set: Antitumor activity against mouse P388/VCR cells allografted in B6D2F1 mouse assessed as increase in host lifespan at 0.60 mg/kg, ip administered on days 1, 5 and 9. The data set is classed as functional. The settings on record: dose 0.6 mg/kg; route intraperitoneal. In a few lines:
as §1

Data set [17] deals with P388/VCR. Nature of the data set: Antitumor activity against mouse P388/VCR cells allografted in CD2F1 mouse assessed as increase in host lifespan at 0.60 mg/kg, ip administered on days 1, 5 and 9. Format: functional. The settings on record: dose 0.6 mg/kg; route intraperitoneal. In a few lines: as §4
Data set [18] has as its system P388/S. Nature of the data set: Antitumor activity against mouse P388/S cells allografted in CD2F1 mouse assessed as increase in host lifespan at 0.36 mg/kg, ip administered on days 1, 5 and 9. Format: functional. The note with it: route intraperitoneal. In a few lines:
as §4

Data set [19] deals with P388/VCR. Nature of the data set: Antitumor activity against mouse P388/VCR cells allografted in CD2F1 mouse assessed as increase in host lifespan at 0.36 mg/kg, ip administered on days 1, 5 and 9. Format: functional. The settings on record: route intraperitoneal. In outline: as §4
Data set [20] has as its system CHO. Nature of the data set: Mitotic arrest in CHO cells assessed as increase in cell accumulation at 2 ug/ml. The data set is classed as functional, Cricetulus griseus. In outline: as §3
Data set [21] relates to CHO. Nature of the data set: Mitotic arrest in CHO cells assessed as increase in cell accumulation at 0.2 ug/ml. Format: functional, Cricetulus griseus. In a few lines: as §3

As for `CC[C@]1(O)C[C@H]2CN(CCc3c([nH]c4ccccc34)[C@@](C(=O)OC)(c3cc4c(cc3OC)N(C=O)[C@H]3[C@@](O)(C(=O)OC)[C@H](OC(C)=O)[C@]5(CC)C=CCN6CC[C@]43[C@@H]65)C2)C1.O=S(=O)(O)O` [VINCRISTINE SULFATE], the Activity in the data set on P388/VCR [1] was 0%; in the data set on Mus musculus, “Toxic”; in the data set on P388/VCR [3] it was 0%; in data set [4], 15 days; in the data set on CHO [5] it was 40%; in the data set on P388/S [6], 83%. For the same compound, the Activity in the data set on P388/VCR [7] was 0%; in the data set on P388/S [8] it was 96%; in the data set on P388/S [9], 138%; with CHO [11], “Toxic”; with CHO [12], 10%; in [14], 50%. The Activity with P388/VCR [16] turned out to be 5%; with P388/VCR [17], 0%; with P388/S [18], 83%; in the data set on P388/VCR [19], 0%. Besides, the inhibition in vivo at 0.1 mg/kg in data set [2] was determined as 51%. For the same compound, the inhibition in vivo at 0.25 mg/kg in data set [10] is 76%. For the same compound, the LD50 in [13] worked out at 2.1 mg/kg. In addition, in data set [15], the inhibition in vivo at 0.2 mg/kg came out at 76%.

For the compound `CC[C@]1(O)C[C@@H]2C[C@](C(=O)OC)(c3cc4c(cc3OC)N(C)[C@H]3[C@@](O)(C(N)=O)[C@H](O)[C@]5(CC)C=CCN6CC[C@]43[C@@H]65)c3[nH]c4ccccc4c3CC[N+]([O-])(C2)C1`, the figures for the Activity with CHO [20] and in the data set with CHO [21] were 15% and 7%, respectively.
